Experimental data published in ChEMBL document CHEMBL1667737, “Cytochrome P450 3A4 inhibitory constituents of the wood of Taxus yunnanensis” (J Nat Prod, 2011).

Columns and labels:
Cytochrome P450 2D6 = Cytochrome P450 2D6 (Homo sapiens, UniProt P10635); assay: Inhibition of CYP2D6 after 30 mins by fluorometric assay; format: ADME
How it was run: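 cDNA-expressed CYP2D6 in insect cell microsomes with AMMC ([…] in the enzyme/substrate mix), in pH 7.4 phosphate buffer with an NADP+/glucose-6-phosphate/G6PDH/MgCl2 regenerating system. Compound in MeOH, eight-point 1:3 serial dilution. 10 min prewarm, then 30 min at 37 °C. Stopped with acetonitrile–Tris. Triplicate; IC50 by linear interpolation.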

Cytochrome P450 3A4 = Cytochrome P450 3A4 (Homo sapiens, UniProt P08684); assay: Inhibition of CYP3A4 after 30 mins by fluorometric assay; format: ADME
How it was run: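 cDNA-expressed CYP3A4 in insect cell microsomes (with insect cell control protein) O-dealkylating 7-benzyloxy-4-trifluoromethylcoumarin to fluorescent 7-HFC. Samples in MeOH, 8-point 1:3 serial dilutions in pH 7.4 potassium phosphate with an NADP+/glucose-6-phosphate/G6PDH/MgCl2 regenerating system. 10 min prewarm, 30 min at 37 °C, stopped with acetonitrile–Tris base. Triplicate; IC50 by linear interpolation.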

Sequence of Cytochrome P450 2D6 (P10635 whole entry): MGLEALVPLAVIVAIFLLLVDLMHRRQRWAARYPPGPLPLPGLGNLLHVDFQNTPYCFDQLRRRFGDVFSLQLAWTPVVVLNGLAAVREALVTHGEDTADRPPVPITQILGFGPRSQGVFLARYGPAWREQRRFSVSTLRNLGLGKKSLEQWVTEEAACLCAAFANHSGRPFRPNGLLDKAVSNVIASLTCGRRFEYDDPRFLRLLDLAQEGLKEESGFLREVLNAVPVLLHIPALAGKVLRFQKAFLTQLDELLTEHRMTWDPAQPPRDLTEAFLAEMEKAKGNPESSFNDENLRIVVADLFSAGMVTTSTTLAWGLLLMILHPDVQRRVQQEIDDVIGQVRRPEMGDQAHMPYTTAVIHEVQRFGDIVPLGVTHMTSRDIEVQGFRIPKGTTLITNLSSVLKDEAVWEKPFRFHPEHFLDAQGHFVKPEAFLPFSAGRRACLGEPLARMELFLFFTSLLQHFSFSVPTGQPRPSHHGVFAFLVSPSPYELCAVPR
Sequence of Cytochrome P450 3A4 (P08684 whole entry): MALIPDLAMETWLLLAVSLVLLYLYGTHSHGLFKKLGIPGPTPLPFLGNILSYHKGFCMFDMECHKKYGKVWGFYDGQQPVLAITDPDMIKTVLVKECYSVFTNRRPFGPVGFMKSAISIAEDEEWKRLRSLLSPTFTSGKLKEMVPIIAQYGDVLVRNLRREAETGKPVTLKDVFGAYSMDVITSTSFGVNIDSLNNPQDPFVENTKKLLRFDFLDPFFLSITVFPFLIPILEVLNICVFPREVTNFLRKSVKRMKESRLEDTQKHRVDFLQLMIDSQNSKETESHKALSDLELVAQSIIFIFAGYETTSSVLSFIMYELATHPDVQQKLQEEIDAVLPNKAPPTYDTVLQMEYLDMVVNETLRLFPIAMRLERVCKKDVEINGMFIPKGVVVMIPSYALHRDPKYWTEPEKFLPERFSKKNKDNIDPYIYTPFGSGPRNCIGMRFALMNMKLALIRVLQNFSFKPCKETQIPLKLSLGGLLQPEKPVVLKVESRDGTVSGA

| Compound | IC50 (Cytochrome P450 2D6; read-out: IC50) | IC50 (Cytochrome P450 3A4; read-out: IC50) | IC50 (Cytochrome P450 2D6) | IC50 (Cytochrome P450 3A4) |
| --- | --- | --- | --- | --- |
| COc1cc(C[C@@H](CO)[C@H](CO)Cc2ccc(O)c(OC)c2)ccc1O [(+)-SECOISOLARICIRESINOL] | > 100 µM | 47.3 µM |  |  |
| COc1cc([C@H](O)[C@H]2CO[C@H](c3ccc(O)c(O)c3)[C@H]2CO)ccc1O [(7R)-7-HYDROXYTAXIRESINOL] |  |  | Not Active | Not Active |
| COc1cc2c(cc1O)[C@H](c1ccc(O)c(O)c1)[C@@H](CO)[C@H](CO)C2 [ISOTAXIRESINOL] |  |  | Not Active | Not Active |
| COc1cc([C@@H]2Oc3cc(CCCO)ccc3O[C@H]2CO)ccc1O | > 100 µM | 54.2 µM |  |  |
| COc1cc2c(cc1O)C(=O)[C@@H](CO)[C@H](CO)C2 |  |  | Not Active | Not Active |
| COc1cc([C@@H](O)[C@@H]2CO[C@H](c3ccc(O)c(OC)c3)[C@H]2CO)ccc1O [TANEGOOL] |  |  | Not Active | Not Active |
| COc1cc([C@H]2OC[C@H]([C@@H](O)c3ccc(O)c(OC)c3)[C@@H]2CO)ccc1O | > 100 µM | 66.5 µM |  |  |
| COc1cc([C@H]2c3cc(O)c(OC)cc3C[C@@H](CO)[C@@H]2CO)ccc1O [ISOLARICIRESINOL] | 97.7 µM | > 100 µM |  |  |
| COc1cc(C[C@H]2CO[C@H](c3ccc(O)c(OC)c3)[C@H]2CO)ccc1O [LARICIRESINOL] | > 100 µM | 25.6 µM |  |  |
| COc1cc(C[C@H]2CO[C@H](c3ccc(O)c(O)c3)[C@H]2CO)ccc1O [TAXIRESINOL] | 68.1 µM | 85.6 µM |  |  |
| COc1cc([C@H]2c3cc(O)c(OC)cc3C[C@H]3C(=O)OC[C@H]23)ccc1O [ALPHA-CONIDENDRIN] | 17.7 µM | 0.2 µM |  |  |
